Data on one molecule can be found in ChEMBL document CHEMBL4354866, “TREK Channel Family Activator with a Well-Defined Structure-Activation Relationship for Pain and Neurogenic Inflammation” (J Med Chem, 2020).

SMILES strings stand for the structures. The source made the active and inactive calls.

For assay [1], the system named is Mus musculus. Briefly: Analgesic activity in CFA-induced mouse model of chronic inflammatory pain assessed as increase in paw withdrawal latency at 5 mg/kg, ip measured up to 60 mins by Hargreaves test. It is filed as functional, organism-based. The method in brief:
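CFA (20 μl) injected subcutaneously into the left hindpaw of mice. Compound given i.p. in 5% DMSO/5% Tween 80/90% saline. Heat withdrawal latency recorded with a 5 min inter-stimulation period.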

The target of assay [2] is T1, Potassium channel subfamily K member 4 (Homo sapiens, UniProt Q9NYG8).
T1 sequence (Q9NYG8 whole entry): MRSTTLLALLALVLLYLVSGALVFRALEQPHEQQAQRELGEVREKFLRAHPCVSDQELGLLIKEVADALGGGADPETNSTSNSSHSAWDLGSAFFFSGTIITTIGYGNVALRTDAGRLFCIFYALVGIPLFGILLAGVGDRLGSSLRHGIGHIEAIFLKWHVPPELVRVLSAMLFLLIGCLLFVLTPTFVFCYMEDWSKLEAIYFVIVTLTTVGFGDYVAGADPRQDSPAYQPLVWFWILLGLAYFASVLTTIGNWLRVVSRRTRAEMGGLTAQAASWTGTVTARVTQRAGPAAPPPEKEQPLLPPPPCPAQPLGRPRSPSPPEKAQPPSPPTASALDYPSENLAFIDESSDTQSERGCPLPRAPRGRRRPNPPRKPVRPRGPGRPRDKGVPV
Briefly: Activation of recombinant human TRAAK expressed in HEK293T cells assessed as increase in K+ current amplitude by whole cell voltage clamp electrophysiological analysis. It counts as cell-based. The method in brief: (§1)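 Transiently transfected HEK-293T cells, whole-cell voltage clamp. Held at -60 mV, 500-ms ramp -120 to +60 mV. Pipette (mM) 140 KCl, 5 EGTA, 10 HEPES, pH 7.4; external 145 NaCl, 4 KCl, pH 7.3. Compound diluted from 10 mM DMSO stock and applied extracellularly. Current increase over control fitted to concentration–response curves for EC50.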

Assay [3] deals with T2, Potassium channel subfamily K member 2 (Homo sapiens, UniProt O95069).
T2 sequence (O95069 whole entry): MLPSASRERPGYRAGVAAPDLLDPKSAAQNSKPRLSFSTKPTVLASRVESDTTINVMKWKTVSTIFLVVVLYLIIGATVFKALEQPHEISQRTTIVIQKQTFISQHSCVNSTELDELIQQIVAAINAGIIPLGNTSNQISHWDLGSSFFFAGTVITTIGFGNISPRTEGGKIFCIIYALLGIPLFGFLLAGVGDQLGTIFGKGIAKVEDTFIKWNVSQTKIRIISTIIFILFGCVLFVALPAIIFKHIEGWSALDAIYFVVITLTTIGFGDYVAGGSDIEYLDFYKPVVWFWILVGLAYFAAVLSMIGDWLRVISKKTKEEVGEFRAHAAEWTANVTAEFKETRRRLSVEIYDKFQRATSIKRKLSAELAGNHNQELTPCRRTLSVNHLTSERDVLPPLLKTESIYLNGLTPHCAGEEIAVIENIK
Briefly: (§2) Activation of recombinant human TREK1 expressed in HEK293T cells assessed as increase in K+ current amplitude by whole cell voltage clamp electrophysiological analysis. It counts as cell-based. In a few lines: as §1

For assay [4], the target named is T3, Potassium channel subfamily K member 2 (Homo sapiens) (UniProt O95069).
T3 sequence (whole entry): T2 sequence (O95069 whole entry)
Described as §2. It is filed as cell-based. The method in brief: as §1

The subject of assay [5] is Mus musculus. Briefly: Analgesic activity in CFA-induced mouse model of chronic inflammatory pain assessed as reduction in mechanical allodynia at 5 mg/kg, ip measured up to 90 mins by von frey test. It counts as functional, organism-based. The method in brief: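 CFA (20 μl s.c.) injected into the left hindpaw of mice; compound given i.p. in DMSO/Tween 80/saline vehicle. Mice acclimated 3 days on a wire-mesh floor; mechanical threshold measured with von Frey filaments applied in ascending order.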

Assay [6] addresses T4, TREK-2 two-pore-domain K+ channel (Mus musculus, UniProt Q3LS20).
T4 sequence (Q3LS20 whole entry): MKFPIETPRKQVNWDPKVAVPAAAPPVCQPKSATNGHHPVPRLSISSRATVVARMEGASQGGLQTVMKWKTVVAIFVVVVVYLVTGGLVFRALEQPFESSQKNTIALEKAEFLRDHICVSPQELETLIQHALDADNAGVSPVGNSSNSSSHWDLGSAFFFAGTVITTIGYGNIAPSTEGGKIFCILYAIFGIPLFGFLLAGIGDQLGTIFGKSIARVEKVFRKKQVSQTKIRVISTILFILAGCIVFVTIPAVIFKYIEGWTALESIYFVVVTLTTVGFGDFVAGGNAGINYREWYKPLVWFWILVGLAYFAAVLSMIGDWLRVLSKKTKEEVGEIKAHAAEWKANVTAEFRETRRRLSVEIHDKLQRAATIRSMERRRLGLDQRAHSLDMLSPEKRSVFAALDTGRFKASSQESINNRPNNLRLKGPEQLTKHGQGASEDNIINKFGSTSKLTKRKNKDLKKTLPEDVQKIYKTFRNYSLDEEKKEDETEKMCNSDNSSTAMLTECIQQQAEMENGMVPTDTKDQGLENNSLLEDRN
Briefly: Activation of recombinant mouse TREK2 expressed in HEK293T cells assessed as increase in K+ current amplitude by whole cell voltage clamp electrophysiological analysis. It is filed as cell-based. The method in brief: as §1

Assay [7] deals with Mus musculus. Briefly: Analgesic activity in ip dosed mouse assessed as increase in tail flick latency time measured up to 120 mins at 52 degC by tail immersion test. It counts as functional, organism-based. In a few lines:
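Male BALB/c or C57BL/6 mice, 6–8 weeks, acclimated in a holder 15 min/day for 3 days. Distal 3 cm of tail immersed at 5, 20, 40, 46 or 52 °C; flick latency recorded, cut-off 15 s. Compound i.p. in 5% DMSO/5% Tween 80/90% saline (1.25–10 mg/kg at 52 °C; 5 mg/kg across temperatures).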
A general note: Thermal pain tests record how soon the animal reacts.

The target of assay [8] is Potassium channel subfamily K member 2 (Homo sapiens, UniProt O95069, W290A). Briefly: Activation of recombinant human TREK1 W290A mutant expressed in HEK293T cells assessed as increase in K+ current amplitude by whole cell voltage clamp electrophysiological analysis. It is filed as cell-based. The method in brief:
as §1

For assay [9], the system named is Mus musculus. Briefly: Analgesic activity in cerulein-induced mouse model of acute pancreatitis assessed as reduction in myeloperoxidase activity at 10 mg/kg, ip administered at 2 hrs interval for 10 hrs starting from post-first cerulein challenge and measured 12 hrs post-first cerulein challenge. It counts as functional, organism-based. In a few lines: (§3)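 Cerulein pancreatitis: 7 hourly i.p. injections of 50 µg/kg; 10 mg/kg compound i.p. at 2, 4, 6, 8 and 10 h. Mice killed at 12 h and pancreas harvested for MPO activity and H&E histology. Ten random fields per slide scored blind by two observers for edema, inflammatory infiltration and acinar necrosis; n = 6.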

In assay [10] the target is Potassium channel subfamily K member 2 (Homo sapiens, UniProt O95069, F149A). Briefly: Activation of recombinant human TREK1 F149A mutant expressed in HEK293T cells assessed as increase in K+ current amplitude by whole cell voltage clamp electrophysiological analysis. It counts as cell-based. In a few lines: as §1
Sequence of Potassium channel subfamily K member 2 (Homo sapiens, UniProt O95069, F149A) (O95069 whole entry F149A): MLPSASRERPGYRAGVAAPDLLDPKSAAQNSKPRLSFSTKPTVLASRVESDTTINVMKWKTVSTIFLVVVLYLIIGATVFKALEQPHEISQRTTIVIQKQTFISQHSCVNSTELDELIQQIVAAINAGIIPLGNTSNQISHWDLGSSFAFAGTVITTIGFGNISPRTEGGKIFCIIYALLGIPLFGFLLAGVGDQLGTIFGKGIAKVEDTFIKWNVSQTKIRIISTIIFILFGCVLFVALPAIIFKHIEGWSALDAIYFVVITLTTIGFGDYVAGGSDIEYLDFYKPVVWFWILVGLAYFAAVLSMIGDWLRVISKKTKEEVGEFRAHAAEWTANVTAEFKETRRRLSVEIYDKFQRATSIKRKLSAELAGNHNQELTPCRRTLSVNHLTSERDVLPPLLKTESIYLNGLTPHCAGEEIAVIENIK
Assay [11] relates to Mus musculus. Briefly: Analgesic activity in cerulein-induced mouse model of acute pancreatitis assessed as reduction in pancreatic edema at 10 mg/kg, ip administered at 2 hrs interval for 10 hrs starting from post-first cerulein challenge and measured 12 hrs post-first cerulein challenge by H and E staining based histopathological analysis. It is filed as functional, organism-based. The method in brief:
as §3

Sequence of Potassium channel subfamily K member 2 (Homo sapiens, UniProt O95069, W290A) (O95069 whole entry W290A): as the sequence (O95069 whole entry F149A) above, with A149F, W290A counted along it

`Cc1ccc2nc(-c3ccc(NC(=O)[C@@H]4CC[C@H](C(=O)O)C4)cc3)sc2c1`: the outcome in the assay on Mus musculus [1], in the assay on Mus musculus [5], in the assay with Mus musculus [9] and with Mus musculus [11] was Active. The EC50 in assay [2] is 15.3 µM; in assay [3], 12.8 µM; in assay [6] it was 11.3 µM; in assay [8] it was 3.91 µM; in [10] it was 22.4 µM. The Activity result (in [4]; in the assay on Mus musculus [7]) was “Dose-dependent effect” in each case.

By EC50 is commonly meant the concentration needed to bring the measured effect to its halfway point.
